Data: ChEMBL document CHEMBL3593234, “Lanostane Triterpenes from the Tibetan Medicinal Mushroom Ganoderma leucocontextum and Their Inhibitory Effects on HMG-CoA Reductase and α-Glucosidase” (J Nat Prod, 2015)
pIC50: −log10 of the molar value.

What was measured:
[1] = target: T1, 3-hydroxy-3-methylglutaryl-coenzyme A reductase (Homo sapiens, UniProt P04035); assay: Inhibition of HMG-CoA reductase (unknown origin)
T1 sequence (P04035 whole entry): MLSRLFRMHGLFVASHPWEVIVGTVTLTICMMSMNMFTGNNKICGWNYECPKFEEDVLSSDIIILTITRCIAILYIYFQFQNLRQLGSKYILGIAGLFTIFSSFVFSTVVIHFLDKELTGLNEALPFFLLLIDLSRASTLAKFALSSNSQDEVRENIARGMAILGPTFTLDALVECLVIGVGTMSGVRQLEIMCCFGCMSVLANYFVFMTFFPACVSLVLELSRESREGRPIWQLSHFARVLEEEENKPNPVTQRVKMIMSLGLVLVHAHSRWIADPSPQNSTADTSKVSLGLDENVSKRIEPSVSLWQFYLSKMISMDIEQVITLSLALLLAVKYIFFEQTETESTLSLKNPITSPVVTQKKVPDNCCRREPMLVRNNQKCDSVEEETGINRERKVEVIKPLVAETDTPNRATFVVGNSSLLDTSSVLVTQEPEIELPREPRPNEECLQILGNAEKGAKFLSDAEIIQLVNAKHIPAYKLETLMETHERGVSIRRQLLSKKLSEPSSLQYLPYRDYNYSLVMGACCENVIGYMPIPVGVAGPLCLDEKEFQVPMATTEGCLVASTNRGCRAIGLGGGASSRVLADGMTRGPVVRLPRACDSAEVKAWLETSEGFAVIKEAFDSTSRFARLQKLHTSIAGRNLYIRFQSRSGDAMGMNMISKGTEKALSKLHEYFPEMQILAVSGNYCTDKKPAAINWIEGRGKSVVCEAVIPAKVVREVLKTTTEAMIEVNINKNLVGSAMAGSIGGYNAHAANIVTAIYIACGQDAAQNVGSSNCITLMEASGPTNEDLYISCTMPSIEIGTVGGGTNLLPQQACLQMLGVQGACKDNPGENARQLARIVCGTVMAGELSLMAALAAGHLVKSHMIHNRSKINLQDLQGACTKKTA
Outline: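 Pig liver microsomal enzyme (about 4 U/mL final), colorimetric. Compounds at 2.5–80 μM final with HMG-CoA (200 μM final) in 0.1 mol/L potassium phosphate pH 7.0 (3.5 mmol/L EDTA, 10 mmol/L DTT, 0.1 g/L BSA). Preincubated 5 min at 37 °C, then NADPH (100 μM final) added for 15 min at 37 °C. A340 read; % inhibition against enzyme-free blanks and compound-free controls.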

K562 = assay: Cytotoxicity against human K562 cells by MTT method; format: functional, cell-based
[2] = Inhibition of alpha-glucosidase in rat intestinal mucosa pre-incubated for 40 mins using p-nitrophenyl-alpha-D-glucopyranoside substrate; format: tissue-based
Outline: (§1)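 Rat intestinal mucosa powder (1.0 g) was suspended in 3 mL 0.9% saline and sonicated at 4 °C (12 × 30 s), then spun at 10000g, 4 °C, 30 min; the supernatant served as enzyme. Compound in DMSO was mixed with substrate (maltose, sucrose or p-nitrophenyl-α-D-glucopyranoside) in 0.1 M phosphate buffer pH 6.9 and preincubated 40 min. Glucose was read by GOD kit at 550 nm, with blank-corrected percent inhibition.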

[3] = Inhibition of Baker's yeast alpha-glucosidase; design: species or system Saccharomyces cerevisiae
Outline: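 Baker's yeast α-glucosidase assay read by absorbance at 405 nm. Control wells got phosphate buffer instead of compound, and blanks got buffer instead of enzyme. Percent inhibition was calculated from blank-corrected OD of test versus control wells.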

PC-3 = assay: Cytotoxicity against human PC3 cells by MTT method; format: functional, cell-based; conditions: Homo sapiens, PC-3
[4] = target: Sucrase-isomaltase, intestinal (Rattus norvegicus, UniProt P23739); assay: Inhibition of sucrase in rat intestinal mucosa pre-incubated for 40 mins using sucrose substrate; format: tissue-based; outline: as §1
Sucrase-isomaltase, intestinal, sequence (P23739 1-1013 limits assumed): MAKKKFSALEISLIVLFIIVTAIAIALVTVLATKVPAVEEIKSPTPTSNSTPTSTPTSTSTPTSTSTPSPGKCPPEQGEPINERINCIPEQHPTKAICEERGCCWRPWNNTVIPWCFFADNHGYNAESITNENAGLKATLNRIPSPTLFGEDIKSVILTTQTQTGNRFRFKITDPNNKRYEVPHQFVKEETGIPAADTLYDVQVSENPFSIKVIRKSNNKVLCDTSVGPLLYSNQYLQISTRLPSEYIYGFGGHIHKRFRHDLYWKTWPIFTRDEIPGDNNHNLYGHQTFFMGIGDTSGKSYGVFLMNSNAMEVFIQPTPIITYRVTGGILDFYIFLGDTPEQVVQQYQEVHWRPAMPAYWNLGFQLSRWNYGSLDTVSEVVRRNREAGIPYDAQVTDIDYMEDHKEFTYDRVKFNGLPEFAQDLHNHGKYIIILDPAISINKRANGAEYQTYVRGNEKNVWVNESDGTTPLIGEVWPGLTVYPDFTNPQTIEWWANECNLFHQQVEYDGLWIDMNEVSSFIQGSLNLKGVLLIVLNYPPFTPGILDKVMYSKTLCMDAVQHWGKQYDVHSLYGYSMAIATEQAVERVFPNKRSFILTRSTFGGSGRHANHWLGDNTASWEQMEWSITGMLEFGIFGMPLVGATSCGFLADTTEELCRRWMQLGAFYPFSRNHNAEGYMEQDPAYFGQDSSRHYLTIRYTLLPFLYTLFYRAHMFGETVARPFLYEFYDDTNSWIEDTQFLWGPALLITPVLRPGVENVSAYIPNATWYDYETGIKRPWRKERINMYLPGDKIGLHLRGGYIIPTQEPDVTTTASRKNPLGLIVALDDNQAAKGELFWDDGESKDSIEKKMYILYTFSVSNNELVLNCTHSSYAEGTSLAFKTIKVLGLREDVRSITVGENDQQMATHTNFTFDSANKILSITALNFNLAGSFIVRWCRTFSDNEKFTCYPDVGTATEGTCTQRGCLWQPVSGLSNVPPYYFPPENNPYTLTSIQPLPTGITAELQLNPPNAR
Sucrase-isomaltase, intestinal, sequence (P23739 1014-1841 limits assumed): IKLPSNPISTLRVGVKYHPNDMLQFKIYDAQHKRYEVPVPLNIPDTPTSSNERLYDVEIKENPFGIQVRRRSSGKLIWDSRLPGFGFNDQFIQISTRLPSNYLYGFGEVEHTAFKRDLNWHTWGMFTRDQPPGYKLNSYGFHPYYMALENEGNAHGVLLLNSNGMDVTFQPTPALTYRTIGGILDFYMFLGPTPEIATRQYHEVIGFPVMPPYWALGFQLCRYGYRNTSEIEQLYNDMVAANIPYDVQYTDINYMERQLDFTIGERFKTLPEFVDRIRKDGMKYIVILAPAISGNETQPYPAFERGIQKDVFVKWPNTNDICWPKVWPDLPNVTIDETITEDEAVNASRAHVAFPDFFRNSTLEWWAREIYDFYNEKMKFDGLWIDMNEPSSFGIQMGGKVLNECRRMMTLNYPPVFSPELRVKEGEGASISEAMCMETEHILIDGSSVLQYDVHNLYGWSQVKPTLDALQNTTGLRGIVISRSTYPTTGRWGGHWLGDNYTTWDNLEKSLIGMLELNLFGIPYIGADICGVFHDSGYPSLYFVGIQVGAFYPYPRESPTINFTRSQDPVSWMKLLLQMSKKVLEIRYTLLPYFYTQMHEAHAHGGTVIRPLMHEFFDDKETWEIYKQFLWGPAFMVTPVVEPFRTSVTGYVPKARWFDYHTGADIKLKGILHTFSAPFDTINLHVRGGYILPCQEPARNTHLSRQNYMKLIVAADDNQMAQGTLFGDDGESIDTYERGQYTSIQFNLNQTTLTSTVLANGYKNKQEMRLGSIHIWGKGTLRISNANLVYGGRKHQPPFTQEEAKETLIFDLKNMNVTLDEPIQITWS

[5] = target: T2, 3-hydroxy-3-methylglutaryl-coenzyme A reductase (Sus scrofa, UniProt Q1W675); assay: Inhibition of pig liver microsomes HMG-CoA reductase incubated for 5 mins in using HMG-CoA and NADPH by colorimetric method
T2 sequence (Q1W675 whole entry): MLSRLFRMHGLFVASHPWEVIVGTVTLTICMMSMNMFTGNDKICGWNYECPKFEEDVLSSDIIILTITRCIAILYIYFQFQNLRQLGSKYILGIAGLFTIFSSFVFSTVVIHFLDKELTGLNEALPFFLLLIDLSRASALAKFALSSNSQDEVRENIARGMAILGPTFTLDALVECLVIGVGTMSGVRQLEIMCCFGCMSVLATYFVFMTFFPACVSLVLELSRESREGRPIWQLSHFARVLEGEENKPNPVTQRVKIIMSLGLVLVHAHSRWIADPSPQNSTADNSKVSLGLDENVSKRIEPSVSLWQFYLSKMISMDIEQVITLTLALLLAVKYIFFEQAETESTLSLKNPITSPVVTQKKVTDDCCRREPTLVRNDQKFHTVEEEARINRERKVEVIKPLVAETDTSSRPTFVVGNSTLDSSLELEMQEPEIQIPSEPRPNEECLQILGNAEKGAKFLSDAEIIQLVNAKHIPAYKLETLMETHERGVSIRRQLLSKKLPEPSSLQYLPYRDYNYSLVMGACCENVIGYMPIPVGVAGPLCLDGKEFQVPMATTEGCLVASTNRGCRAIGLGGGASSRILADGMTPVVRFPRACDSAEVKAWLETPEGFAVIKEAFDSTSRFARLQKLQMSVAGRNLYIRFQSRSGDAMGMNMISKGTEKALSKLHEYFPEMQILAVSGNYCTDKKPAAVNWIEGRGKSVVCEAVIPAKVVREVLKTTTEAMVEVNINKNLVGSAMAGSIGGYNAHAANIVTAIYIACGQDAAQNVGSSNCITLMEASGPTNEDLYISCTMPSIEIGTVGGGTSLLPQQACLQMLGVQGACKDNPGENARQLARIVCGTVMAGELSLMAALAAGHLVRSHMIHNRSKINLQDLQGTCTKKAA
Outline: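 Pig liver microsomal HMG-CoA reductase at about 4 U/mL final, with compound at 2.5–80 μM final and 200 μM HMG-CoA. Buffer was 0.1 mol/L potassium phosphate pH 7.0 with EDTA, dithiothreitol and BSA. After 5 min at 37 °C, 100 μM NADPH was added for 15 min at 37 °C. Absorbance was read at 340 nm, with percent inhibition from blank-corrected OD.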

[6] = Inhibition of alpha-glucosidase (unknown origin); design: species or system Homo sapiens
Outline: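 Baker's yeast enzyme with phosphate buffer; absorbance read at 405 nm. Compound-free controls and enzyme-free blanks used. % inhibition = [(ODcontrol − ODcontrol blank) − (ODtest − ODtest blank)]/(ODcontrol − ODcontrol blank) × 100.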

| SMILES | pIC50 [2] | pIC50 [3] | pIC50 [4] | pIC50 [5] | pIC50 [1] | pIC50 (K562; Homo sapiens, K562) | pIC50 (PC-3) | pIC50 [6] | pIC50 (K562; k562) |
| --- | --- | --- | --- | --- | --- | --- | --- | --- | --- |
| C/C(=C\CC[C@@H](C)[C@H]1CC[C@@]2(C)C3=C(CC[C@]12C)[C@@]1(C)CC[C@H](O)C(C)(C)[C@@H]1CC3=O)C(=O)O |  |  |  |  | 4.65 |  |  |  |  |
| CC(C)=CCC/C(C)=C/CC/C(=C/Cc1cc(O)ccc1O)C(=O)OC[C@@](C)(O)[C@@H](O)CC[C@@H](C)[C@H]1CC[C@@]2(C)C3=CC[C@H]4C(C)(C)C(=O)CC[C@]4(C)C3=CC[C@]12C | 5.82 | 4.87 | 5.08 | 4.72 |  | 4.31 | 4.23 |  |  |
| C/C(=C\CC[C@@H](C)[C@H]1C[C@H](O)[C@@]2(C)C3=CC[C@H]4C(C)(C)C(=O)CC[C@]4(C)C3=CC[C@]12C)C(=O)O |  |  |  |  | 4.66 |  |  |  |  |
| C/C(=C\CC[C@@H](C)[C@H]1CC[C@@]2(C)C3=CC[C@H]4C(C)(C)[C@@H](O)CC[C@]4(C)C3=CC[C@]12C)CO [GANODEROL B] |  |  |  |  |  |  |  | 3.92 |  |
| C/C(=C/CC[C@@H](C)[C@H]1CC[C@@]2(C)C3=C(CC[C@]12C)[C@@]1(C)CCC(=O)C(C)(C)[C@@H]1CC3=O)C(=O)O (stereo in doubt; 18) [GANODERIC ACID DM] |  | < 4.30 |  | 5.02 |  |  | 4.09 |  | 4.73 |
| C[C@H](CC[C@H](O)[C@](C)(O)CO)[C@H]1CC[C@@]2(C)C3=CC[C@H]4C(C)(C)C(=O)CC[C@]4(C)C3=CC[C@]12C [GANODERMANONTRIOL] |  | < 4.30 |  | 4.77 |  | 4.09 | 3.98 |  |  |
| C/C(=C/CC[C@@H](C)[C@H]1CC[C@@]2(C)C3=CC[C@H]4C(C)(C)C(=O)CC[C@]4(C)C3=CC[C@]12C)C(=O)O [GANODERIC ACID S] |  | < 4.30 |  | 4.90 |  | 4.19 | 4.12 |  |  |

Now from value to compound, other results behind:

| pIC50 [2] | pIC50 [3] | pIC50 [4] | pIC50 [5] | SMILES | pIC50 [1] | pIC50 (K562; Homo sapiens, K562) | pIC50 (PC-3) | pIC50 [6] | pIC50 (K562; k562) |
| --- | --- | --- | --- | --- | --- | --- | --- | --- | --- |
| 5.09 | 5.60 | 4.65 | 4.62 | CC(C)=CCC/C(C)=C/CC/C(=C/Cc1cc(O)ccc1O)C(=O)O[C@@H](CC[C@@H](C)[C@H]1CC[C@@]2(C)C3=CC[C@H]4C(C)(C)C(=O)CC[C@]4(C)C3=CC[C@]12C)[C@](C)(O)CO |  | 4.32 | 4.84 |  |  |
|  | < 4.30 |  | 4.90 | C[C@H](CCC=C(CO)CO)[C@H]1CC[C@@]2(C)C3=C(CC[C@]12C)[C@@]1(C)CCC(=O)C(C)(C)[C@@H]1CC3=O |  | 4.38 | < 3.70 |  |  |
|  | < 4.30 |  | < 4.00 | C[C@H](CCC=C(CO)CO)[C@H]1CC[C@@]2(C)C3=C(C(=O)C[C@]12C)[C@@]1(C)CCC(=O)C(C)(C)[C@@H]1C[C@@H]3O |  | 4.94 | 3.88 |  |  |
|  | < 4.30 |  | 4.77 | C/C(=C\CC[C@@H](C)[C@H]1CC[C@@]2(C)C3=C(C(=O)C[C@]12C)[C@@]1(C)CCC(=O)[C@@](C)(CO)[C@@H]1C[C@@H]3O)C(=O)O |  | 4.75 | < 3.70 |  |  |
|  | < 4.30 |  | 4.01 | CC(=O)O[C@H]1C(=O)C2=C([C@@H](O)C[C@H]3[C@](C)(CO)C(=O)CC[C@]23C)[C@]2(C)C(=O)C[C@H]([C@H](C)CC/C=C(\C)C(=O)O)[C@@]12C |  | 3.83 | 4.05 |  |  |
|  | < 4.30 |  | 4.88 | C/C(=C\CC[C@@H](C)[C@H]1CC(=O)[C@@]2(C)C3=C(C(=O)C[C@]12C)[C@@]1(C)CCC(=O)[C@@](C)(COC(=O)C[C@@](C)(O)CC(=O)O)[C@@H]1CC3=O)C(=O)O |  | 4.84 | < 3.70 |  |  |
|  | < 4.30 |  | 4.97 | C/C(=C\CC[C@@H](C)[C@H]1CC(=O)[C@@]2(C)C3=C(C(=O)[C@H](O)[C@]12C)[C@@]1(C)CCC(=O)[C@@](C)(COC(=O)C[C@@](C)(O)CC(=O)O)[C@@H]1CC3=O)C(=O)O |  | 4.65 | < 3.70 |  |  |
|  | < 4.30 |  | < 4.00 | C[C@H](CCC=C(CO)CO)[C@H]1C[C@@H](O)[C@@]2(C)C3=C(C(=O)C[C@]12C)[C@@]1(C)CCC(=O)C(C)(C)[C@@H]1CC3 |  | < 3.70 | < 3.70 |  |  |
| 5.03 | 5.23 | 4.73 | < 4.00 | CC(C)=CCC/C(C)=C/CC/C(=C/Cc1cc(O)ccc1O)C(=O)OC[C@@](C)(O)[C@@H](O)CC[C@@H](C)[C@H]1CC[C@@]2(C)C3=C(CC[C@]12C)[C@@]1(C)CCC(=O)C(C)(C)[C@@H]1CC3=O |  | 4.97 | 4.97 |  |  |
|  | < 4.30 |  | 4.17 | C/C(=C\CC[C@@H](C)[C@H]1CC[C@@]2(C)C3=C(C(=O)[C@H](O)[C@]12C)[C@@]1(C)CCC(=O)[C@@](C)(CO)[C@@H]1C[C@@H]3O)C(=O)O |  | 4.71 | < 3.70 |  |  |
| < 4.30 | < 4.30 | < 4.30 | < 4.00 | CC(C)=CCC/C(C)=C/CC/C(=C\Cc1cc(O)ccc1O)C(=O)O[C@@H](CC[C@@H](C)[C@H]1CC[C@@]2(C)C3=CC[C@H]4C(C)(C)C(=O)CC[C@]4(C)C3=CC[C@]12C)[C@](C)(O)CO |  | 3.98 | < 3.70 |  |  |
